Source: ChEMBL document CHEMBL1275383, “Synthesis and antioxidant properties of pulvinic acids analogues” (Bioorg Med Chem, 2010)
Activity calls are given as the source filed them. The rule behind the calls is not given here.

Assays:
Type in all cases: functional
[1] = Antioxidant activity assessed as protection against 340 Gy gamma-radiation-induced thymidine degradation in 12.5 mM phosphate buffer at 50 uM by competitive immuno-enzymatic assay
In short: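 Thymidine at 15 µM with compound at 50 µM, 12.5 mM phosphate buffer, given 340 Gy from a 137Cs source. Remaining intact thymidine measured by competitive immunoassay with anti-thymidine monoclonal antibody; duplicate, averaged.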

[2] = Antioxidant activity assessed as protection against UV/H2O2-induced thymidine degradation in 12.5 mM phosphate buffer at 100 uM by competitive immuno-enzymatic assay
In short: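 Thymidine at 70 µM with compound at 100 µM and H2O2 at 5 mM in 12.5 mM phosphate buffer, irradiated at 254 nm, 1.75 J cm-2. Intact thymidine quantified by competitive anti-thymidine monoclonal antibody immunoassay; duplicate, averaged.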

[3] = Antioxidant activity assessed as protection against Fenton oxidation-induced thymidine degradation in 11.4 mM phosphate buffer at 100 uM by competitive immuno-enzymatic assay
[4] = test system: Radical scavenging activity; experiment: Antioxidant activity assessed as DPPH free radical scavenging activity by measuring [DPPH]/antioxidant EC50 ratio measured every 5 mins for 1 hr
In short: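 DPPH (200 µM ethanol stock, 100 µM final) mixed 1:1 with compound in ethanol, 10 concentrations (0–1 10^-3 M), duplicate. Read at 515 nm every 5 min for 1 h; % remaining DPPH at steady state plotted against antioxidant/DPPH molar ratio to give EC50. Reported as antiradical power; no value if steady state not reached within 1 h.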

[5] = Antioxidant activity against ABTS radical assessed as Trolox equivalent
[6] = Antioxidant activity assessed as beta-carotene bleaching activity at 116 uM after 4 hrs by spectrophotometry relative to contro
In short: (§1)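 Emulsion of β-carotene, linoleic acid and Tween 40 in oxygen-saturated water added to compound in ethanol (24 or 116 µM). Incubated at 50 °C, absorbance at 470 nm read at zero and followed over 4 h. % protection = [1 − (A0 − At)/(Ac0 − Act)] × 100 versus no-compound control; triplicate, averaged.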

[7] = Antioxidant activity assessed as beta-carotene bleaching activity at 24 uM after 4 hrs by spectrophotometry relative to control; in short: as §1

In the case of `COC(=O)[C@H](O)[C@H]1OC(=O)C(c2cccs2)=C1O`, the Activity [1] is reported as 40.3%, the Activity [2] is reported as 16.1% and the Activity [3] is reported as 0%. The Ratio [4] was 2.25.
In the case of `COC(=O)/C=C1\OC(=O)C(c2ccc(OC)cc2)=C1O`, the Activity [5] is reported as 1.31 mM, the Activity [6] is reported as over 44% and the Activity [1] is reported as 73.8%. For the same molecule, the Activity [2] was 30.7%, the Activity [3] was 32% and the Ratio [4] was 3.6.
`COC(=O)/C=C1\OC(=O)C(C(=O)OCc2ccccc2)=C1O` showed an Activity [5] of 18.5 mM, an Activity [1] of 23.1% and an Activity [2] of 13.9%. The Activity [3] was 0.3% and the Ratio [4] was 0.93.
`COC(=O)/C(=C1/OC(=O)C(c2ccc(OC)cc2)=C1O)c1ccoc1` showed an Activity [5] of 1.06 mM, an Activity [1] of 77% and an Activity [2] of 36%. For the same molecule, the Activity [3] was 13.8% and the Ratio [4] was 3.35.
`COC(=O)[C@H](O)[C@H]1OC(=O)C(c2ccc(OC)cc2)=C1O` gave an Activity [5] of 1.55 mM, an Activity [1] of 87.4% and an Activity [2] of 24.9%. The Activity [3] was 25.8% and the Ratio [4] was 3.44.
`COC(=O)[C@H](O)[C@H]1OC(=O)C(C(=O)OCc2ccccc2)=C1O` showed an Activity [5] of 43.3 mM, an Activity [1] of 47.9% and an Activity [2] of 16.8%. The Activity [3] was 2.6%.
`COC(=O)/C=C1\OC(=O)C(c2ccc(F)cc2)=C1O` showed an Activity [1] of 52.9%, an Activity [2] of 69.3% and an Activity [3] of 28.3%. For the same molecule, the Ratio [4] was 1.97.
With `COC(=O)/C(=C1/OC(=O)C(c2ccc(OC)cc2)=C1O)c1cccc(C(F)(F)F)c1` the Activity [5] was 2.75 mM, the Activity [1] was 46.3% and the Activity [2] was 35.8%. For the same molecule, the Activity [3] was 33.9% and the Ratio [4] was 4.08.
`COC(=O)[C@H](O)[C@H]1OC(=O)C(c2ccc([N+](=O)[O-])cc2)=C1O` gave an Activity [5] of 24.6 mM, an Activity [1] of 60.9% and an Activity [2] of 33.4%. For the same molecule, the Activity [3] was 70.7%.
Work on `COC(=O)/C=C1\OC(=O)C(c2ccc(Br)cc2)=C1O` yielded an Activity [5] of 17.7 mM, an Activity [1] of 51.7% and an Activity [2] of 41.2%. The Activity [3] was 27.1% and the Ratio [4] was 1.17.
Work on `Cc1c(C)c2c(c(C)c1O)CCC(C)(C(=O)O)O2` (stereo not given) yielded an Activity [1] of 5.2%, an Activity [2] of 4.4% and an Activity [3] of 11.7%.
For `COC(=O)/C(=C1/OC(=O)C(c2ccc(OC)cc2)=C1O)c1ccccc1C(F)(F)F`, the Activity [5] was 12.1 mM, the Activity [6] was “Active” and the Activity [1] was 17.6%. It also gave an Activity [2] of 46.1% and an Activity [3] of 14.8%.
`COC(=O)/C(=C1/OC(=O)C(c2ccc(OC)cc2)=C1O)c1cccc(O)c1` showed an Activity [5] of 1.56 mM, an Activity [1] of 34.2% and an Activity [2] of 50%. It also gave an Activity [3] of 91.6% and a Ratio [4] of 3.68.
Molecule `COC(=O)[C@H](O)[C@H]1OC(=O)C(c2ccc(C)cc2)=C1O` has an Activity [5] of 1.54 mM, an Activity [1] of 42.7% and an Activity [2] of 43.8%. It also gave an Activity [3] of 7% and a Ratio [4] of 3.27.
In the case of `COC(=O)/C(=C1/OC(=O)C(c2ccc(OC)cc2)=C1O)c1ccccc1`, the Activity [5] is reported as 1.67 mM, the Activity [1] is reported as 46.4% and the Activity [2] is reported as 42.9%. It also gave an Activity [3] of 58% and a Ratio [4] of 3.2.
`COC(=O)/C(=C1/OC(=O)C(c2ccc(OC)cc2)=C1O)c1ccsc1` gave an Activity [5] of 2.69 mM, an Activity [1] of 76% and an Activity [2] of 34.8%. It also gave an Activity [3] of 45.2% and a Ratio [4] of 2.97.
In the case of `COC(=O)/C=C1\OC(=O)C(c2ccc([N+](=O)[O-])cc2)=C1O`, the Activity [5] is reported as 18.7 mM, the Activity [1] is reported as 58.5% and the Activity [2] is reported as 31.5%. The Activity [3] was 40.7%.
Work on `COC(=O)/C=C1\OC(=O)C(c2ccc(C)cc2)=C1O` yielded an Activity [5] of 6.51 mM, an Activity [1] of 30% and an Activity [2] of 52.7%. The Activity [3] was 14.1% and the Ratio [4] was 2.56.
With `O=C(O)c1cc(O)c(O)c(O)c1` the Activity [5] was 1.36 mM and the Ratio [4] was 11.7.
For `O=C1O[C@H]([C@@H](O)CO)C(O)=C1O`, the Activity [5] was 0.64 mM, the Activity [7] was “inactive” and the Activity [6] was “inactive”. It also gave a Ratio [4] of 4.56.
For `COC(=O)/C(=C1/OC(=O)C(c2ccc(OC)cc2)=C1O)c1ccco1`, the Activity [5] was 1.16 mM, the Activity [1] was 62% and the Activity [2] was 28.7%. For the same molecule, the Activity [3] was 0% and the Ratio [4] was 3.42.
Molecule `COC(=O)/C(=C1/OC(=O)C(c2ccc(OC)cc2)=C1O)c1ccc(Cl)cc1` has an Activity [5] of 3.97 mM, an Activity [1] of 22.6% and an Activity [2] of 45%. The Activity [3] was 41.7% and the Ratio [4] was 3.37.
In the case of `COC(=O)[C@H](O)[C@H]1OC(=O)C(c2ccc(OCc3ccccc3)cc2)=C1O`, the Activity [5] is reported as 2.16 mM, the Activity [1] is reported as 37.4% and the Activity [2] is reported as 51%. For the same molecule, the Activity [3] was 21.1% and the Ratio [4] was 3.12.
`COC(=O)[C@H](O)[C@H]1OC(=O)C(c2ccccc2)=C1O` gave an Activity [5] of 1.94 mM, an Activity [6] of over 44% and an Activity [1] of 62%. The Activity [2] was 33.2%, the Activity [3] was 31% and the Ratio [4] was 3.57.
`COC(=O)[C@H](O)[C@H]1OC(=O)C(c2ccc(F)cc2)=C1O` showed an Activity [5] of 2.94 mM, an Activity [1] of 39% and an Activity [2] of 55.3%. It also gave an Activity [3] of 55.2% and a Ratio [4] of 4.2.
Molecule `COC(=O)/C=C1\OC(=O)C(c2cccs2)=C1O` has an Activity [1] of 51.4%, an Activity [2] of 23.6% and an Activity [3] of 0%.
`COC(=O)[C@H](O)[C@H]1OC(=O)C(c2ccc(O)cc2)=C1O` gave an Activity [5] of 0.6 mM, an Activity [1] of 63.7% and an Activity [2] of 29.4%. It also gave an Activity [3] of 93.4% and a Ratio [4] of 3.
Molecule `COC(=O)[C@H](O)[C@H]1OC(=O)C(C(C)=O)=C1O` has an Activity [5] of 82.7 mM, an Activity [1] of 5.6% and an Activity [2] of 7.4%. For the same molecule, the Activity [3] was 0%.
`COC(=O)/C=C1\OC(=O)C(c2ccc(O)cc2)=C1O` showed an Activity [5] of 0.48 mM, an Activity [1] of 57.2% and an Activity [2] of 32.6%. The Activity [3] was 82.7% and the Ratio [4] was 2.85.
For `COC(=O)[C@H](O)[C@H]1OC(=O)C(c2ccc(Br)cc2)=C1O`, the Activity [5] was 4.91 mM, the Activity [1] was 60.2% and the Activity [2] was 37.3%. For the same molecule, the Activity [3] was 37.6% and the Ratio [4] was 2.81.
With `COC(=O)/C(=C1/OC(=O)C(c2ccc(OC)cc2)=C1O)c1ccc(C(C)=O)cc1` the Activity [5] was 6.18 mM, the Activity [7] was “Active” and the Activity [6] was “Active”. It also gave an Activity [1] of 34.3%, an Activity [2] of 41.1% and an Activity [3] of 41.1%. The Ratio [4] was 3.27.
Work on `COC(=O)/C=C1\OC(=O)C(c2ccccc2)=C1O` yielded an Activity [5] of 46.2 mM, an Activity [1] of 69.4% and an Activity [2] of 37.7%. It also gave an Activity [3] of 45.8% and a Ratio [4] of 3.22.
